Measurements taken from ChEMBL document CHEMBL1123282, “Antiinflammatory activity of substituted 6-hydroxypyrimido[2,1-f]purine-2,4,8(1H,3H,9H)-triones. Atypical nonsteroidal antiinflammatory agents” (J Med Chem, 1986).
Several values for one entry are separate records, joined by “and”; a condition that tells them apart may be missing. Equal values may be shown once.

Columns and labels:
Rattus norvegicus [1] = experiment: In vivo antiinflammatory activity against rats by RPAR(reverse passive Arthus reaction) synovitis method; assay type: functional; parameters: concentration or dose not given beside the values
How it was run: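 Lewis rats, oral drug or placebo 1 h before iv BSA (2.28 mg in saline), then intraarticular rabbit anti-BSA (0.54 mg) into one knee and saline into the other, under light anesthesia. Second oral dose at 3 h; the total of both doses is the calculated dose. About 17 h after induction, subpatellar tissue with synovium is excised and weighed. Response is antibody-minus-saline knee weight, tested by analysis of variance.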

[2] = target: T1, Polyunsaturated fatty acid 5-lipoxygenase (Rattus norvegicus) (UniProt P12527); experiment: In vitro inhibitory activity against Lipoxygenase in rat neutrophils at a dose of 50 uM
T1 sequence (whole entry): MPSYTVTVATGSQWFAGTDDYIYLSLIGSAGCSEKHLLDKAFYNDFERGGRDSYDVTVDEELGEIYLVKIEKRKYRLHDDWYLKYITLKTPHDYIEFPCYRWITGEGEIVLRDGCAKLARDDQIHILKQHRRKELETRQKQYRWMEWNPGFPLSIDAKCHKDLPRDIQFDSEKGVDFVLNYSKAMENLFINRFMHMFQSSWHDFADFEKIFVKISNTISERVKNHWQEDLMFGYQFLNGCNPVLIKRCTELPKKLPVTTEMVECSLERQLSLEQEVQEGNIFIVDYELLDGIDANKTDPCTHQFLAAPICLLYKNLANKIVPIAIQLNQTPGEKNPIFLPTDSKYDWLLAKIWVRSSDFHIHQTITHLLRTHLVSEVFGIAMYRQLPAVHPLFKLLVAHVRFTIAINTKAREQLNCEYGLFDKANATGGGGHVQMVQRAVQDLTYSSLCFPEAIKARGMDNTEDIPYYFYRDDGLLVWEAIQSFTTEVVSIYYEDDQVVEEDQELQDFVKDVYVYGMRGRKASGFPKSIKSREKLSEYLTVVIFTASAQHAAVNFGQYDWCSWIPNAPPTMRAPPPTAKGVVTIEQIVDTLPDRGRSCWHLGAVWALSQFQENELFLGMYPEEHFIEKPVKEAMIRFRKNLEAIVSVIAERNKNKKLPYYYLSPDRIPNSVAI
How it was run: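 Neutrophils come from the 4 h pleural exudate of male Wistar-Lewis rats given iv BSA plus intrapleural rabbit anti-BSA IgG. Cells are washed, red cells lysed with NH4Cl, and resuspended at about 5×10^6 cells/0.1 mL in Tris pH 7.4 with NaCl and 1 mM CaCl2. Cells are preincubated with compound 4 min at room temperature.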

[3] = target: Cyclooxygenase (Rattus norvegicus) (UniProt P35355+Q63921); experiment: In vitro inhibitory activity against Prostaglandin G/H synthase in rat neutrophils at a dose of 50 uM
Rattus norvegicus [4] = experiment: Tested in vivo for antiinflammatory activity against chronic adjuvant arthritic rat by prophylactic inhibition 2 degree paw after peroral administration of 10 mg/kg of dose; assay type: functional; settings: route oral
How it was run: (§1)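 Prophylactic regimen, rats. Adjuvant is heat-killed Mycobacterium tuberculosis ground to a fine powder in paraffin oil (6 mg/mL); 0.1 mL is injected into the left hind paw. Oral drug is given 1 h before adjuvant challenge, then for 21 consecutive days; controls receive methyl cellulose. Left (1°) and right (2°) hind paw volumes are measured by plethysmograph.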

Rattus norvegicus [5] = experiment: Tested in vivo for antiinflammatory activity against chronic adjuvant arthritic rat by prophylactic inhibition 1 degree paw after peroral administration of 10 mg/kg of dose; assay type: functional; settings: route oral; how it was run: as §1

SMILES	Inhibition (Rattus norvegicus [1]) [%]	further results
CC(C)c1c(O)n(Cc2ccccc2)c2nc3c(c(=O)n(C)c(=O)n3C)n2c1=O	0	
CN(C)CCc1c(O)n(Cc2ccccc2)c2nc3c(c(=O)n(C)c(=O)n3C)n2c1=O	0	
COC(=O)Cc1c(O)n(Cc2ccccc2)c2nc3c(c(=O)n(C)c(=O)n3C)n2c1=O	14	
COc1ccc(Cn2c(O)c(CC=C(C)C)c(=O)n3c4c(=O)n(C)c(=O)n(C)c4nc23)cc1	10	inhibition [2]: 0% and 15%; inhibition [3]: 73%
CCCCn1c(=O)c2c(nc3n(Cc4ccc(F)cc4)c(O)c(CCC)c(=O)n23)n(CCCC)c1=O	8	
CCCc1c(O)n(Cc2ccc(Cl)cc2)c2nc3c(c(=O)n(C)c(=O)n3C)n2c1=O	53	
Cn1c(=O)c2c(nc3n(Cc4ccccc4)c(O)c(CCO)c(=O)n23)n(C)c1=O	17	
CCCCc1c(O)n(Cc2ccc(Cl)c(Cl)c2)c2nc3c(c(=O)n(C)c(=O)n3C)n2c1=O	33	inhibition in vivo at 10 mg/kg (Rattus norvegicus [4]): 17%; inhibition in vivo at 10 mg/kg (Rattus norvegicus [5]): 0%
CCCCC1C(=O)N(Cc2ccccc2)c2nc3ccccc3n2C1=O (stereo unspecified)	0	
CCOCCc1c(O)n(Cc2ccccc2)c2nc3c(c(=O)n(C)c(=O)n3C)n2c1=O	8	
Cc1c(O)n(Cc2ccccc2)c2nc3c(c(=O)n(C)c(=O)n3C)n2c1=O	8	
CCO/C(O)=c1\c(=O)n(Cc2ccccc2)c2nc3c(c(=O)n(C)c(=O)n3C)n2c1=O	0	
CCCCC1C(=O)N(Cc2ccccc2)c2nc3nccnc3n2C1=O (stereo unspecified)	15	inhibition in vivo at 10 mg/kg (Rattus norvegicus [4]): 8%; inhibition in vivo at 10 mg/kg (Rattus norvegicus [5]): 0%
CC[S+]([O-])CCc1c(O)n(Cc2ccccc2)c2nc3c(c(=O)n(C)c(=O)n3C)n2c1=O (stereo unspecified)	0	
CCCc1c(O)n(CCc2ccccc2)c2nc3c(c(=O)n(C)c(=O)n3C)n2c1=O	27	inhibition in vivo at 10 mg/kg (Rattus norvegicus [4]): 38%; inhibition in vivo at 10 mg/kg (Rattus norvegicus [5]): 14%
Cn1c(=O)c2c(nc3n(Cc4ccccc4)c(O)cc(=O)n23)n(C)c1=O	11	
Cc1c(O)n(Cc2ccc(F)cc2)c2nc3c(c(=O)n(C)c(=O)n3C)n2c1=O	36	
CCCCc1c(O)n(Cc2ccc(Cl)cc2)c2nc3c(c(=O)n(C)c(=O)n3C)n2c1=O	16	
CC(=O)Nc1c(O)n(Cc2ccccc2)c2nc3c(c(=O)n(C)c(=O)n3C)n2c1=O	20	
Cn1c(=O)c2c(nc3n(Cc4ccccc4)c(O)c(CC(=O)O)c(=O)n23)n(C)c1=O	11	
CCCc1c(O)n(Cc2ccccn2)c2nc3c(c(=O)n(C)c(=O)n3C)n2c1=O	17	
C#CCc1c(O)n(Cc2ccccc2)c2nc3c(c(=O)n(C)c(=O)n3C)n2c1=O	27	inhibition [2]: 11% and 7%; inhibition [3]: 9%; inhibition in vivo at 10 mg/kg (Rattus norvegicus [4]): 27%; inhibition in vivo at 10 mg/kg (Rattus norvegicus [5]): 6%
CCSCCc1c(O)n(Cc2ccccc2)c2nc3c(c(=O)n(C)c(=O)n3C)n2c1=O	0	
CCCCc1c(O)n(CC2CCCCC2)c2nc3c(c(=O)n(C)c(=O)n3C)n2c1=O	25	inhibition in vivo at 10 mg/kg (Rattus norvegicus [4]): 34%; inhibition in vivo at 10 mg/kg (Rattus norvegicus [5]): 11%
Cc1c(O)n(-c2ccccc2)c2nc3c(c(=O)n(C)c(=O)n3C)n2c1=O	14	
CCCCCCn1c(O)c(CCC)c(=O)n2c3c(=O)n(C)c(=O)n(C)c3nc12	37	inhibition in vivo at 10 mg/kg (Rattus norvegicus [4]): 43%; inhibition in vivo at 10 mg/kg (Rattus norvegicus [5]): 28%
CCCCc1c(O)n(-c2ccc(F)cc2)c2nc3c(c(=O)n(C)c(=O)n3C)n2c1=O	26	inhibition in vivo at 10 mg/kg (Rattus norvegicus [4]): 35%; inhibition in vivo at 10 mg/kg (Rattus norvegicus [5]): 29%

SMILES	Inhibition (Rattus norvegicus [1]) [%]	further results
CCCc1c(O)n(Cc2cccs2)c2nc3c(c(=O)n(C)c(=O)n3C)n2c1=O	9	inhibition in vivo at 10 mg/kg (Rattus norvegicus [4]): 9%; inhibition in vivo at 10 mg/kg (Rattus norvegicus [5]): 20%
CCCCc1c(O)n(-c2ccccc2)c2nc3c(c(=O)n(C)c(=O)n3C)n2c1=O	11	
Cn1c(=O)c2c(nc3n(Cc4ccccc4)c(O)c(N)c(=O)n23)n(C)c1=O	11	
CCCCn1c(=O)c2c(nc3n(Cc4ccccc4)c(O)c(CCC)c(=O)n23)n(CCCC)c1=O	12	
CC(C)Cc1c(O)n(Cc2ccccc2)c2nc3c(c(=O)n(C)c(=O)n3C)n2c1=O	17	
Cc1c(O)n(CCc2ccccc2)c2nc3c(c(=O)n(C)c(=O)n3C)n2c1=O	14	
CCS(=O)(=O)CCc1c(O)n(Cc2ccccc2)c2nc3c(c(=O)n(C)c(=O)n3C)n2c1=O	6	
CCCCn1c(=O)c2c(nc3n(CCc4ccccc4)c(O)c(CCC)c(=O)n23)n(CCCC)c1=O	0	
Cn1c(=O)c2c(nc3n(Cc4ccccc4)c(O)c(Cc4ccccc4)c(=O)n23)n(C)c1=O	16	
Cn1c(=O)c2c(nc3n(Cc4ccccc4)c(O)c(C4C=CCCC4)c(=O)n23)n(C)c1=O (stereo unspecified)	25	inhibition [2]: 25% and 38%; inhibition [3]: 17%; inhibition in vivo at 10 mg/kg (Rattus norvegicus [4]): 2%; inhibition in vivo at 10 mg/kg (Rattus norvegicus [5]): 8%
CCCc1c(OC)n2c3c(=O)n(C)c(=O)n(C)c3nc2n(Cc2ccccc2)c1=O	17	
Cn1c(=O)c2c(nc3n(Cc4ccc(F)cc4)c(O)c(Cc4ccccc4)c(=O)n23)n(C)c1=O	10	
CC(C)Cc1c(O)n(-c2ccccc2)c2nc3c(c(=O)n(C)c(=O)n3C)n2c1=O	16	
CCCc1c(O)n(Cc2ccc(OC)cc2)c2nc3c(c(=O)n(C)c(=O)n3C)n2c1=O	11	
CCCc1c(O)n(-c2ccc(F)cc2)c2nc3c(c(=O)n(C)c(=O)n3C)n2c1=O	27	
CCCCC1C(=O)N(Cc2ccccc2)c2nc3ncncc3n2C1=O (stereo unspecified)	21	inhibition in vivo at 10 mg/kg (Rattus norvegicus [4]): 26%; inhibition in vivo at 10 mg/kg (Rattus norvegicus [5]): 0%
CC(=O)OCCc1c(O)n(Cc2ccccc2)c2nc3c(c(=O)n(C)c(=O)n3C)n2c1=O	1	
CCCCn1c(=O)c2c(nc3n(Cc4cccs4)c(O)c(CCC)c(=O)n23)n(CCCC)c1=O	14	
CCCCc1c(O)n(Cc2ccc(Cl)cc2Cl)c2nc3c(c(=O)n(C)c(=O)n3C)n2c1=O	31	inhibition in vivo at 10 mg/kg (Rattus norvegicus [4]): 29%; inhibition in vivo at 10 mg/kg (Rattus norvegicus [5]): 0%
CCCCn1c(=O)c2c(nc3n(Cc4ccccc4)c(O)c(C)c(=O)n23)n(CCCC)c1=O	27	
CCCCc1c(O)n(Cc2ccc(F)cc2)c2nc3c(c(=O)n(CCCC)c(=O)n3CCCC)n2c1=O	6	
CC(C)c1c(O)n(CCc2ccccc2)c2nc3c(c(=O)n(C)c(=O)n3C)n2c1=O	17	
CCCc1c(O)n(-c2ccccc2)c2nc3c(c(=O)n(C)c(=O)n3C)n2c1=O	11	
CCCCc1c(O)n(Cc2ccccc2)c2nccn2c1=O	17	
CCCCn1c(=O)c2c(nc3n(Cc4ccc(OC)cc4)c(O)c(CCC)c(=O)n23)n(CCCC)c1=O	5	
Cc1c(O)n(Cc2ccc(Cl)cc2)c2nc3c(c(=O)n(C)c(=O)n3C)n2c1=O	28	
